High-throughput results from PubChem BioAssay.
Shown are actives, neighbours in structure and some others; about 3.5% of the full set was active somewhere.
MrgX1 agonist: activates human MrgX1 receptor signaling. MrgX1-HEK293 cells, Fluo-4 calcium fluorescence, agonist mode; stronger effect = higher value. B-score at 10 µM. 0.44% of 310,000 active. AID 588627;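 active means calcium response B-score plate-corrected fluorescence ratio at least 3 library SD, with starting fluorescence B-score inside 5 SD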
Target sequence (Q96LB2 whole entry, looked up): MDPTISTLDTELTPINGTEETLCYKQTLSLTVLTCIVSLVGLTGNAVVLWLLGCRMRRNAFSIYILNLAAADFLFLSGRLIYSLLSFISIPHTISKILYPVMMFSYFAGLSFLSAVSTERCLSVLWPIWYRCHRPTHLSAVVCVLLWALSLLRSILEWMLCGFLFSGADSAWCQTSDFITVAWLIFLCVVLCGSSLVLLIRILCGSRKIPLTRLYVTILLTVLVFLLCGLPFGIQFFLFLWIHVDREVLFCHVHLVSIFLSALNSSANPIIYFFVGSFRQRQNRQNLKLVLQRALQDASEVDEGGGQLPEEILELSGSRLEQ
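Assay system: MrgX1-expressing HEK293 cells / Amount: fifteen thousand cells per well / Doses: test compound in the initial addition of three / Timing: cells plated overnight, dye loaded 0.5 h 37 °C, 0.5 h room temperature / Technique: kinetic calcium dye fluorescence, Fluo-4 NW / Control set: positive and negative controls per plate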
MrgX1 allo act: human MrgX1 positive allosteric modulation, primary screen | Q96LB2 | MrgX1-HEK293, Fluo-4 calcium flux, FDSS; stronger effect = higher value | B-score at 10 µM | 0.63% of 310,000 active | AID 588675;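 active means plate-corrected calcium response at least 3 library SD above typical, normal starting fluorescence, not activating the receptor alone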;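 further: compound read alongside a low EC10 to EC30 dose of BAM8-22 agonist; peak minus trough fluorescence over baseline measured at the second addition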
MrgX1 antag: blocks BAM8-22 activation of human MrgX1 receptor | AID 588676 | MRGX1-HEK293 calcium flux, Fluo-4, BAM8-22 antagonism; stronger effect = lower value | 1.3% of 310,000 active | Q96LB2 | B-score at 10 µM;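 active means calcium-response B-score plate-corrected more than 3 library SD below zero, starting fluorescence within 5 deviations, no agonist response on first addition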;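 further: peak minus trough fluorescence over baseline after final BAM8-22 challenge near maximal dose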
RGS4 act: RGS4 potentiation or activation | HEK293 M3R/inducible RGS4, carbachol calcium flux Fluo4; stronger effect = lower value | B-score at 10 µM | 0.92% of 310,000 active;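 active means B-score of the integrated calcium signal more than 4 SD below the library mean, with starting fluorescence not abnormally high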;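 further: negative B-score means reduced calcium response which marks RGS4 activation or potentiation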
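Also added: carbachol at ECmax as muscarinic agonist stimulus; Assay system: HEK293 cells with stable M3R and inducible RGS4; Timing: overnight RGS4 induction, 30 min dye load 37 °C, 20 min compound RT; Measured by: Fluo4-AM (2 µM) calcium-flux fluorescence, kinetic read.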
RGS4 block: human RGS4 inhibition | P49798 | HEK293 M3R/RGS4 inducible, Fluo-4 calcium flux; stronger effect = higher value; triggered by carbachol at its EC20 | B-score at 10 µM | 0.45% of 310,000 active | AID 463165;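 active means B-score, a plate-corrected calcium signal, over three deviations above library mean, with baseline fluorescence within five deviations of library mean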;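 further: RGS4 expression induced by doxycycline in cells with stable M3 receptor; B-score is computed from the integrated fluorescence ratio over baseline after carbachol; higher B-score means a larger calcium signal and so more RGS4 inhibition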
Target sequence (P49798 whole entry, looked up): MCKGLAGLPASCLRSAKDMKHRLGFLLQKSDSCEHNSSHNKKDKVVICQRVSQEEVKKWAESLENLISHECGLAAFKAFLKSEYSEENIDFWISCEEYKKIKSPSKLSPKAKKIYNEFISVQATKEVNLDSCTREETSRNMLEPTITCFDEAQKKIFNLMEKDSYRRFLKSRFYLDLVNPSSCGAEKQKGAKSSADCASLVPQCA
MrgX1 antag conf: reconfirmed antagonist of human MrgX1 receptor signaling. shares compounds with MrgX1 antag. MrgX1-HEK293, BAM8-22 calcium flux, Fluo-4; stronger effect = lower value. remaining BAM8-22 calcium response % of control (stronger effect = lower value), % at 10 µM. 19% of 2,300 active. AID 602420;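 active means remaining agonist calcium response no higher than 100% minus 3 SD of agonist-only control wells, with starting fluorescence near control levels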;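 further: agonist BAM8-22 given at a near maximal EC90 to ECmax level; peak minus minimum fluorescence divided by baseline after agonist addition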
HEK293 Ca flux: activity in parental HEK293 cells lacking MrgX1. shares compounds with MrgX1 antag. Fluo-4 calcium fluorescence, FDSS. fluorescence ratio F(max-min)/F0 at 10 µM. 2% of 4,000 active. AID 624111;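 active means duplicate-averaged calcium fluorescence ratio at least three times the standard deviation of buffer wells, a nonspecific response in parental cells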
HEK293 Ca counter: MrgX1 allosteric activator counter-screen hit in parental HEK293 cells; shares compounds with MrgX1 antag; parental HEK293 calcium flux, Fluo-4 fluorescence ratio; stronger effect = higher value; fluorescence ratio F(max-min)/F0 at 10 µM; 0.4% of 4,000 active;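 active means calcium fluorescence ratio, averaged over duplicates, at least 3 SD of the buffer-well ratio, meaning a nonspecific response in receptor-free cells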;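 further: untransfected parental HEK293 lacking MrgX1 used as counterscreen for MrgX1 allosteric activators; fluorescence change taken during the second addition on a kinetic imager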
HEK293 Ca cntr2: activity in parental HEK293 cells lacking MrgX1 receptor. shares compounds with MrgX1 antag. Fluo-4 calcium fluorescence (FDSS); stronger effect = higher value. fluorescence ratio F(max-min)/F0 at 10 µM. 8.7% of 4,000 active. AID 624115;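 active means calcium fluorescence ratio at least three times the spread of buffer wells, meaning a non-specific response in parental cells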
* marks the source's active call; other numbers are inactive results; i = inactive; / = no result shown.

SMILES	MrgX1 agonist	MrgX1 allo act	MrgX1 antag	RGS4 act	RGS4 block	MrgX1 antag conf	HEK293 Ca flux	HEK293 Ca counter	HEK293 Ca cntr2
O=S1(=O)CCOC[C@H](c2ccccc2)N1Cc1ccccc1F	i	i	-6.5*	i	i	i	i	i	i
Cc1ccc(CC(=O)N2CC(C)OC(C)C2)cc1 (centres undefined)	i	i	i	i	i	/	/	/	/
CCCCOC(=O)Cn1c(=O)n(CC(=O)OCCCC)c2ccccc21	i	i	i	i	i	/	/	/	/
CCCCCOC(=O)Cn1c(=O)oc2ccccc21	i	i	i	i	i	/	/	/	/
Cc1ccccc1OC(C)C(=O)NCc1cccnc1 (centres undefined)	i	i	i	i	i	/	/	/	/
Cc1ccc(-c2nc(CSc3nc4ccccc4c(=O)n3CCO)cs2)cc1	i	i	i	i	i	/	/	/	/
Cc1nc(Cl)c(C(=O)NC(C)(C)C)c(C)c1Cl	i	i	-9.37*	i	i	i	i	i	i
Cc1c(Br)c([N+](=O)[O-])nn1CC(=O)NCc1ccccc1	i	i	i	i	i	/	/	/	/
CCC(Sc1nc2c(cnn2-c2ccccc2)c(=O)[nH]1)C(=O)OC (centres undefined)	i	i	-5.15*	i	i	81.7%*	i	i	i
CC(C)C(c1nnnn1C1CCCCC1)N1CCCc2ccccc21 (centres undefined)	i	i	i	i	i	/	/	/	/
CC1C[C@@]2(NC(=O)NC2=O)C(C)CN1C (some centres undefined)	i	i	-5.5*	i	i	i	i	i	i
O=C(Nc1cccc(F)c1)C1CCCN(S(=O)(=O)c2cccc3cccnc23)C1 (centres undefined)	i	i	i	i	i	/	/	/	/
COc1ccc(OC)c(N2C(=O)CC(Cc3ccc(Cl)cc3)C2=O)c1 (centres undefined)	i	i	-4.52*	i	i	i	i	i	i
O=S(=O)(c1ccccc1Cl)N1CCC(O)(c2ccc3c(c2)OCO3)CC1	i	i	-4.89*	i	i	i	i	i	i
COc1ccccc1NC(=O)COc1cc(C)nc(C(C)C)n1	i	i	-5.42*	i	i	i	i	i	i
Cc1nn2c(-c3ccc(S(=O)(=O)N4CCN(C)CC4)o3)nnc2c2ccccc12	i	i	i	i	i	/	/	/	/
Cc1sc(NC(=O)c2ccccc2)c(C(c2ccccn2)N2CCN(CCO)CC2)c1C (centres undefined)	i	i	-4.52*	i	i	i	i	i	i
COc1ccc(OC)c(C(=O)Nc2c(O)ccc3ccccc23)c1	i	i	i	i	i	/	/	/	/
CCOC(=O)N1CCN(c2c(Nc3ccc4c(c3)OCCO4)c(=O)c2=O)CC1	i	i	-6.78*	i	i	i	i	i	i
Nc1c(C(=O)OCC(=O)NCc2ccccc2)[nH]c(=O)[nH]c1=O	i	i	i	i	i	/	/	/	/
Cc1sc(NC(=O)c2sc3nc4c(C)cccc4cc3c2N)c(C#N)c1C	i	i	-6.2*	i	i	60.0%*	i	i	i
COc1ccc(/C=N/NC(=O)c2nnn(-c3nonc3N)c2-c2cccs2)c(OC)c1	i	i	i	i	i	/	/	/	/
